Test results from the EternaBench riboswitch data.

Test system: MS2 coat protein
Experiment: apparent Kd, MS2 coat protein; higher = weaker binding; RNA-MaP array; FMN 200 µM where present
Procedure, shortened: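 The apparent Kd is the median of filtered binding-curve fits, one per cluster, to green signal normalised to red-channel RNA signal and control-cluster median Fmax. The clusters were on Illumina sequencing chips, and stalled E. coli RNA polymerase had transcribed the designs on them. Titration used SNAP-549-labelled MS2 coat protein from 0.7 or 1.5 nM, doubling to 3 µM, without and then with constant ligand, in 100 mM Tris-HCl pH 7.5, 80 mM KCl, 4 mM MgCl2, BSA, DTT, yeast tRNA and Tween-20.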

[1] = designed as: OFF switch for flavin mononucleotide, no ligand
[2] = ligand present: flavin mononucleotide, designed as: OFF switch for flavin mononucleotide
[3] = designed as: ON switch for flavin mononucleotide, no ligand
[4] = ligand present: flavin mononucleotide, designed as: ON switch for flavin mononucleotide

Sequence	apparent Kd [1]	apparent Kd [2]	apparent Kd [3]	apparent Kd [4]
GACUGCCGAGGAUAUACAUGAGGAUCACCCAUGUGCUUCAGCAUUUAAUAAUGCAUGGGUAGAAGGCGGUAGUC	42.8 nM	74.6 nM		
GCAUGCAUAGCGAUAUGAUCGAGAGAUCAUGUCGCUAAAUUUAGAAGGACAUGAGGAUCACCCAUGUAGGAUAUGGGAGCAUGC			11.7 nM	7.72 nM
CGAGCUGCUGUGAGGAUAUACCUAUGGGUGCGUGGGUAGAAGGCACAUGAGGAUCACCCAUGUCCUGCAGCUCG	255 nM	344 nM		
AGGGAGGGCGUGGAGGCGGAGGGACGAGAAGGUACACAUGAGGAUCACCCAUGUAGAGUGGGAGGUAAGGAUAUUGGAUGGUGG			101 nM	66.9 nM
ACAUUAGUAUCACAUGUAUUACAUGAGGAUCACCCAUGUUACUAGGAUAUGUAUUAGAAUUUACAACAGAAGGAGUUAAUUUGU	7.52 nM	7.7 nM		
CAUAAGAUAGGAUAUACAGGCCCGUCUUCAUAUUGAUCCCGACAUGAGGAUCACCCAUGUAGAAGGAUCAUAUG	13.5 nM	13.4 nM		
AUAAUUUUAUAUAUCUUUUUAAUCAGAAGGCAUAACAUGAGGAUCACCCAUGUAUAUUAUAGUUAUGAGGAUAUGAUUUGGUUA	8.94 nM	11.3 nM		
ACGGCACAUGAGGAUCACCCAUGUGCCGAGAGGCGAGGAUAUCGAAAAAAAAAAAAAAAACGAGAAGGCGCGAGAA			16.5 nM	14.4 nM
AGAUAGUUAUAACGCCAUCCCUACAUGAGGAUCACCCAUGUGCAGGAUAUAGGCUUGAAGCAGACCUAGAAGGGCACAGGCUGA	8.34 nM	22.2 nM		
GGUCCACGAGGAUAUCGAUUAUAGUACAUGAGGAUCACCCAUGUUGUCCAGGUUUCGAUUCGAGAAGGCGUGGGUU	54.4 nM	39 nM		
GACAUGAGGAUCACCCAUGUCCUUCCAGAAGGCUGGCGCGCGAAACCUAAAUCAGUUCCGCGCACAGAGGAUAUGGGCAGUUGG			72.2 nM	15.9 nM
UGUCGGAGCAGAGGAUAUUACAUGAGGAUCACCCAUGUAUGAACCAAUAUCUGGAAACAGCAAUGUAAGAAGGCUGCUCCGACA	7.16 nM	47.3 nM		
UGUUGUAUUACAGGAUAUCUAUUGAUUUUAUUUAGAGAAGGGUAUUCACAUGAGGAUCACCCAUGUAUAUACGAGGAAGUUGUG			54.6 nM	62.7 nM
AACAGCUCGUCAGGAUAUAUUUUCUAAUUAUGUAUUUAUGUACAUGAGGAUCACCCAUGUUGUUAGUAGAAGGGACGAGCUGAA	11.7 nM	12.1 nM		
CCGGAAAAGGAGGAUAUAGGAGUCGAUAGACACCUAGAAGGUCUGACAUGAGGAUCACCCAUGUGUCCUACCGG	21.2 nM	30.2 nM		
AAACAUGUCCGAGGAUAUCUGAGAUCAUUUUCAAGAGAAGGCGGACAUGAGGAUCACCCAUGUCUCUCCUCAUCAACUCCAAAU	18.8 nM	136 nM		
GGAUAGGACAGAGGAUAUACGUGCUAGAGAUACUAGCAAAAUUUCCUCACAUGAGGAUCACCCAUGUAGAAGGCUAUCCUAUCG	6.34 nM	31.9 nM		
ACAUGAGGAUCACCCAUGUAUUUAUUUGAAUCUUAAGUUACGUAGGAUAUCGUGUAUACUAUCAUCGAGAAGGACGAUGUGAUA			15.4 nM	13.6 nM
GUAGCUAUCGGAGGAUAUUCAUAGCGGAAACGGACAUGAGGAUCACCCAUGUGGCGAAAGCCUUGGGAGAAGGCCGAUAGCUAC			39.6 nM	8.1 nM
GGAUAGGACAGAGGAUAUACAGAUAGGAUCUACUAUCAAACAGUCCUGACAUGAGGAUCACCCAUGUAGAAGGCUGUCCUAUCG	21.9 nM	107 nM		
CCGUUACAUGAGGAUCACCCAUGUGAGGAUAUCGGGAUGACUGGCAGCGUGCGGGACACGAGAAGGCACUGGGC	55.5 nM	65.1 nM		
AUGAGGGAAGUAGGAUAUGAUCAAGACAUGAGGAUCACCCAUGUAAUGAGGGUGUGUGUCUUUGUUCAGAAGGACUUGUGUCAA	46.4 nM	52.6 nM		
ACGGCUAACCCAGUUUAGAUCUCAAGAAGGGUACACUGGGCAAGGUACAUGAGGAUCACCCAUGUACAGGAUAUUGAGAUGAGA	12.1 nM	34.1 nM		
